Compounds with a hit are over-represented: about 2.8% of the library has one in this group of screens.
PAFAH1B2 FP inh – inhibitors of human PAFAH1B2; recombinant PAFAH1B2, FP-rhodamine activity probe, fluorescence polarization; inhibition, % at 3.39 µM; actives 1.2% (n = 340,000); AID 492953;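 active = inhibition above the mean of all tested compounds plus 3 SD, cut at about 24% in these data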
pPAFAH inh – pPAFAH (human) enzyme inhibition. Q13093. recombinant pPAFAH, FP-rhodamine probe fluorescence polarization. inhibition, % at 3.39 µM. actives 1.5% (n = 330,000). AID 463082;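 active = inhibition above the mean inhibition across the screen plus 3 SD, cut at about 25% in these data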;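 also: inhibitors block binding of the rhodamine activity-based probe so polarization drops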
Target sequence (Q13093 whole entry, looked up): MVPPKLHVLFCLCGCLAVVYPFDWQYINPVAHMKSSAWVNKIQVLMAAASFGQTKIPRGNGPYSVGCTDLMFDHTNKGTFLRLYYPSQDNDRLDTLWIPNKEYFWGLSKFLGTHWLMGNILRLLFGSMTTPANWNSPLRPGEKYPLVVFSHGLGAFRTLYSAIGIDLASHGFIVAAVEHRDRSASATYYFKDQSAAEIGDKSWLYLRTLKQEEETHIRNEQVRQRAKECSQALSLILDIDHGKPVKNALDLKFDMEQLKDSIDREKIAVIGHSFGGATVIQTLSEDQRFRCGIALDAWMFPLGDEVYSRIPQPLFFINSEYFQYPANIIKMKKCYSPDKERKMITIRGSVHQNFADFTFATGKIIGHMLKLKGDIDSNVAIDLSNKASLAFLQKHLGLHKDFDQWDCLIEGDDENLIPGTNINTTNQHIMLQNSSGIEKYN
ARFGAP1 inh – inhibits rat ARF GTPase activating protein 1. Q62848. Arfgap1-stimulated ARF1 GTP hydrolysis, GDP FP detection. inhibition, % at 16.5 µM. actives 0.26% (n = 360,000);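 active = inhibition above a per-plate limit, mean inhibition of low control wells plus 3 SD, cut at about 25% in these data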
Target sequence (Q62848 1-136 limits assumed): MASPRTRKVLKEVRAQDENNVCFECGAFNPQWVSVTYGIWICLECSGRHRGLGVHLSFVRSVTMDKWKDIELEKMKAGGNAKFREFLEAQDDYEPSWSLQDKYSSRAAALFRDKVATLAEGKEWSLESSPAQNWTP
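Replicates: Single well per compound | Assay system: Truncated rat Arfgap1 GAP domain | Control set: No-Arfgap1 wells (100%) versus DMSO full-reaction wells (0%) | Times: Enzyme reaction 120 min at 25 °C after 20 min preincubation | Reagent: Human ARF1(Δ1-17)-GTP substrate | Measured by: Tracer-displacement fluorescence polarization with EDTA stop, 620/688 nm | Measure: Percent inhibition of Arfgap1-stimulated GTP hydrolysis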
PAFAH1B3 inh – inhibitors of human PAFAH1B3. actives 0.28% (n = 340,000). inhibition, % at 3.39 µM. recombinant PAFAH1B3, FP-rhodamine probe, fluorescence polarization. AID 492972. Q15102;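 active = inhibition above the screen-wide average of all tested compounds plus 3 SD, cut at about 25% in these data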
PAFAH2 inh – inhibitors of human PAFAH2; inhibition, % at 3.39 µM; actives 0.99% (n = 340,000); recombinant PAFAH2, FP-rhodamine activity probe, fluorescence polarization;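 active = inhibition above the mean over all tested compounds plus 3 SD, cut at about 30% in these data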;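 also: inhibitors block probe labeling of enzyme so polarization drops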
ASAP1 GAP inh – inhibitors of human ASAP1 ArfGAP activity; inhibition, % at 16.5 µM; actives 0.19% (n = 360,000); AID 624377; ASAP1-stimulated ARF1 GTP hydrolysis, GDP FP detection; Q9ULH1; in the data active = inhibition above about 25%
pPAFAH FP conf – pPAFAH (human) inhibition, confirmed; shares compounds with pPAFAH inh; recombinant pPAFAH, FP-Rh probe fluorescence polarization; inhibition, % at 3.39 µM; actives 72% (n = 2,300); AID 463230;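 active = mean inhibition of the triplicate above the hit cutoff set for the earlier primary screen, cut at about 25% in these data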
Numbers stand for hits; 0 = inactive; - = no result given.

SMILES	PAFAH1B2 FP inh	pPAFAH inh	ARFGAP1 inh	PAFAH1B3 inh	PAFAH2 inh	ASAP1 GAP inh	pPAFAH FP conf
CCOC(=O)c1c(C)[nH]c(C)c1C(=O)COC(=O)/C=C/c1ccccc1[N+](=O)[O-]	0	0	0	0	0	0	-
Cc1ccc(-c2nnc(COC(=O)c3ccco3)o2)cc1	0	0	0	0	0	0	-
CC(C)CN(C(=O)CCNC(=O)c1ccc(Cl)cc1)C1CCS(=O)(=O)C1 (centres undefined)	0	0	0	0	0	0	-
COc1cc(OC)c2c(O)c3c(c(-c4c5c(c(O)c6c(OC)cc(OC)cc46)CO[C@@H](C)[C@H]5O)c2c1)[C@H](O)[C@H](C)OC3	0	78	-	0	0	-	68
O=c1[nH]c(CN2CCN(c3ccc([N+](=O)[O-])cc3)CC2)nc2ccsc12	32	0	0	0	0	0	-
CCOC(=O)C1CCCN(C(=O)c2cc(-c3ccco3)nc3ccccc23)C1 (centres undefined)	0	49	0	0	0	0	40
Cc1nn(CC(C)C)c(Cl)c1C(=O)NCC1CCCO1 (centres undefined)	-	-	0	-	-	0	-
Cc1cc(C)n(-c2ccc(C(=O)OCC(=O)c3ccc(Br)s3)cc2)n1	0	35.9	0	0	50.0	0	27.0
Cc1ccc(OCCSCc2nc3ccccc3[nH]2)cc1	0	0	0	0	0	0	-
O=C1NC(=Nc2ccccc2Cl)S/C1=C\c1cc([N+](=O)[O-])ccc1O	28	41	0	61	44	0	63
CCOC(=O)N1CCN(C(=O)N2CCOCC2)CC1	0	0	0	0	0	0	-
O=C(O)c1cc(-c2ccc(/C=C3\NC(=O)N(c4ccc(Cl)cc4)C3=O)o2)ccc1Cl	0	37	0	0	0	0	0
Cc1ccc(C(=O)Nc2nc(C(N)Cc3ccc(C(F)(F)F)cc3)cs2)cc1 (centres undefined)	-	-	0	-	-	0	-
O=C(Nc1nc2c(s1)CN(Cc1ccccc1)CC2)c1c(F)cccc1F	0	62	0	0	0	0	0
Cc1cccc(C)c1NC(=O)CN(C)CC(=O)N1CC(=O)Nc2ccccc21	0	0	0	0	0	0	-
COC/C=C/C1=CC2=CC(=O)C(C)(OC(=O)C3CCCC3)C(=O)C2=CO1 (centres undefined)	0	0	0	0	0	0	-
O=C1Nc2ccc(F)cc2C12Nc1ccccc1-c1nnc(SCc3ccccc3Cl)nc1O2 (centres undefined)	24.6	0	0	0	0	0	-
CN(CC(=O)Nc1ccc(Cl)c(C(F)(F)F)c1)C(=O)CCNC(=O)c1ccco1	0	0	0	0	0	0	-
Clc1ccc(N=C2SCC3CCCCN23)cc1 (centres undefined)	0	0	0	0	0	0	-
CCOC(=O)c1cc(-c2ccccc2)sc1NC(=O)c1ccc(OC)cc1	-	0	-	-	-	-	-
CCC(CC)c1nnc(NC(=O)CSCc2c(C)noc2C)s1	-	-	0	-	-	0	-
Cc1cccc(NC(=O)Nc2nnc([C@@H]3C[C@H](O)[C@@H](CO)O3)s2)c1	-	-	0	-	-	0	-
CC(=O)Oc1ccccc1Cn1c(C)c(C(=O)NCc2cccc(Cl)c2)sc1=O	-	-	0	-	-	0	-
Cc1ccc(NC(=S)N(CCN(C)C)C(C)c2ccco2)cc1C (centres undefined)	0	38	0	0	0	0	0
O=C(O)c1cccc(-c2ccc(/C=N/Nc3ccc([N+](=O)[O-])cc3)o2)c1	0	42	0	0	0	0	28
SMILES	PAFAH1B2 FP inh	pPAFAH inh	ARFGAP1 inh	PAFAH1B3 inh	PAFAH2 inh	ASAP1 GAP inh	pPAFAH FP conf
COC(=O)c1c(NC(=O)/C=C/C(=O)O)sc(C)c1-c1ccc(C)c(C)c1	0	43.7	0	0	0	0	28.0
O=C(O)c1cc(O)c2c(c1)[C@H]([C@H]1c3cc(C(=O)O)cc(O)c3C(=O)c3c(O[C@@H]4O[C@H](CO)[C@@H](O)[C@H](O)[C@H]4O)cccc31)c1cccc(OC3O[C@H](CO)[C@@H](O)[C@H](O)[C@H]3O)c1C2=O (some centres undefined)	77	94	0	80	90	0	99
CC1(C(=O)NS(=O)(=O)c2ccccc2Cl)CCN1C(=O)C1(c2ccccc2)CCCC1 (centres undefined)	-	-	0	-	-	0	-
CCCCOC(=O)c1ccc(OC(=O)N2CCOCC2)cc1	0	93.5	0	0	36.2	0	97.1
Oc1ccccc1-c1nc2c3ccccc3c3ccccc3c2[nH]1	27	45	0	43	59	0	27
NS(=O)(=O)c1ccc(CNC(=O)Cc2cccs2)cc1	0	35.2	0	0	0	0	0
Nc1ncnc2oc(-c3ccco3)c(-c3ccco3)c12	0	42	0	37	50	0	0
O=C(CNC(=O)c1nc[nH]c1C(=O)NCc1ccccc1)OCc1ccccc1	0	35	0	0	0	0	0
Cc1cccc(C2=NN(c3ccc(Br)cc3)[C@@H](C(=O)N3CCOC3=O)[C@@H]2c2ccc(F)cc2)c1	0	30	0	0	0	0	-
Cc1c(Cc2ccccc2)sc(/N=C/c2ccc3ccccc3c2)c1C(N)=O	0	0	-	0	0	-	-
O=C1c2ccccc2C(=O)c2cc(S(=O)(=O)Nc3ccccc3)ccc21	0	36.5	0	0	0	0	34.1
O=C(CSc1nnc(SCc2ccc(Cl)cc2)s1)N/N=C/c1c[nH]c2ccccc12	0	41	0	0	0	0	35
COc1ccc(-c2ccc(CN3C(C(C)C)C(=O)N(Cc4cn(CC5CCCCC5)nn4)CCS3(=O)=O)cc2)cc1 (centres undefined)	-	-	0	-	-	0	-
O=C(O)CN1C(=O)/C(=C\c2cc(Br)ccc2OCc2ccc(Cl)cc2Cl)SC1=S	0	52	-	0	33	-	67
CCCC(=O)NC(c1cccs1)c1cc([N+](=O)[O-])c2cccnc2c1O (centres undefined)	0	68	0	0	0	0	73
CC(=Cc1cccs1)C(=O)c1ccccc1	-	-	0	-	-	0	-
CCOCc1nnc(NC(=O)C2CCN(C(=O)C3CC(=O)N(c4ccc(C)cc4)C3)CC2)s1 (centres undefined)	0	0	0	0	0	0	-
O=S1(=O)CCC(N(N=Cc2ccco2)c2ccccc2)C1 (centres undefined)	-	-	0	-	-	0	-
CCNC(=O)COC(=O)c1ccc(-n2nc(C)cc2C)cc1	0	0	0	0	0	0	-
CCCCCCCCCCS(=O)(=O)N/N=C/c1ccc(O)cc1	0	38	0	0	0	0	44

Screening results as filed in PubChem.
